Screening results as filed in PubChem.
SKKanGAS inh: S. pyogenes SKKanGAS growth inhibitors in kanamycin, primary screen, streptokinase expression inhibitor project, SKKanGAS strain, BacTiter-Glo luminescence; inhibition, % at 7.5 µM; 6 h; hit rate 1.3% among 300,000; AID 1662, 2009;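 active means mean replicate score, as percent of positive control median, at least 50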;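 further: strain carries kanamycin resistance gene driven by streptokinase promoter and grows in 40 µg/ml kanamycin; loss of luminescence reflects streptokinase promoter inhibition or plain growth inhibition; 0% = median of DMSO wells and 100% = positive control at its reference dose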
T cruzi inh: inhibitors of intracellular T. cruzi growth, primary screen, luminescence, NIH3T3 host cells; T. cruzi beta-gal in NIH3T3, 90 h; AID 1885, 2009; hit rate 1.4% among 300,000; inhibition, % (test concentration not listed);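 active means mean inhibition across valid replicates above about 55%, limit read from the data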;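 further: signal also drops with host cell toxicity which is not excluded here; 0% = plate median of DMSO wells and 100% = zero luminescence signal; higher percent means less beta-gal luminescence so fewer parasites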
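Assay system: NIH/3T3 fibroblasts plus reporter T. cruzi. Amount: NIH/3T3 cells, 5,000 per well. Buffer or medium: DMEM, 2% fetal bovine serum. Doses: compound pinned at 50 nL/well, DMSO. Schedule: ≥90 h infection period, 3 h prior cell attachment. Signal: luminescent β-galactosidase signal after 60 min lysis. Read-out: parasite load inhibition, %.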
CSC inhib: cancer stem cell viability inhibitors, primary screen, luminescence; AID 2717, 2010; cancer stem cell-like cells viability; hit rate 1.1% among 300,000; inhibition, % at 7.5 µM; in the data active means inhibition above about 75%; tested in HMLE shEcad cells
Mdm2-MdmX inh: inhibitors of human Mdm2-MdmX association, primary screen, cell-based, luminescence, split luciferase, SaOS-2, uHTS; SaOS-2 split-luciferase Mdm2/MdmX complementation; AID 485346, 2010; inhibition, % at 8 µM; Protein Mdm4 (Homo sapiens) + E3 ubiquitin-protein ligase Mdm2 (Homo sapiens), …; hit rate 3% among 330,000;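 active means inhibition of at least 50% at 8 µM in the primary screen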
Target sequence (O15151 whole entry, looked up): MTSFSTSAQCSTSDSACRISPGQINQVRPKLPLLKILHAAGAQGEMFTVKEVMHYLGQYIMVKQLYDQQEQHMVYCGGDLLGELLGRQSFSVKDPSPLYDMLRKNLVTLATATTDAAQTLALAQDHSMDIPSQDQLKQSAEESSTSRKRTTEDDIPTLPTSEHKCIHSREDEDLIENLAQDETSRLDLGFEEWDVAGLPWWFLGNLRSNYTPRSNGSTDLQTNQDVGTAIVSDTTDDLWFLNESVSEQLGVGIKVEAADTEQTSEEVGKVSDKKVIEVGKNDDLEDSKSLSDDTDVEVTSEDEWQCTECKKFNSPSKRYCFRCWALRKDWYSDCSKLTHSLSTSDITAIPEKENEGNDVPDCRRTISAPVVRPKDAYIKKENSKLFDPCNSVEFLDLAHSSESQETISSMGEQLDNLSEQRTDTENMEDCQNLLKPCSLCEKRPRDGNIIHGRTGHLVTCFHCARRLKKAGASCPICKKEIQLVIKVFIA
Target sequence (Q00987 whole entry, looked up): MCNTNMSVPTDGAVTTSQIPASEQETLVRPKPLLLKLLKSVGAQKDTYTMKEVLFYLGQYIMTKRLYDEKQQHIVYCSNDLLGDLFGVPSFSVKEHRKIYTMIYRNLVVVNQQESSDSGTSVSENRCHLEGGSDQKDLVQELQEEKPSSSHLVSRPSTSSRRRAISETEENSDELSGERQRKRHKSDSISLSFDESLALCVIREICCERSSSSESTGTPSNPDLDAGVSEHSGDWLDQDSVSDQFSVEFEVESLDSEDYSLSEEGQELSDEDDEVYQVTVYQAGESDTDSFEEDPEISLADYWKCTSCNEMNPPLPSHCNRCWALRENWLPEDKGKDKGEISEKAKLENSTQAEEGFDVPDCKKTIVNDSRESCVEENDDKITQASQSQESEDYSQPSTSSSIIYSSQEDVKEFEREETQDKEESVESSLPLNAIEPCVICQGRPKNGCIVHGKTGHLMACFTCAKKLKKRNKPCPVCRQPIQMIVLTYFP
L major viab: Leishmania major promastigote growth inhibition, primary screen; hit rate 9% among 200,000; Leishmania major promastigotes, resazurin fluorescence viability; inhibition, % at 10 µM; AID 1063, 2008; in the data active means inhibition above about 50%;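 further: promastigotes grown with compound for 44 hours at 28 °C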
Beta apoptosis: inhibitors of cytokine-induced beta cell apoptosis, primary screen, luminescence; INS-1E cytokine-induced death, ATP luminescence, 48 h; percent of positive-control rescue, neutral wells zero; protection from apoptosis, % (concentration not given with the values); hit rate 0.8% among 300,000;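 active means Every replicate reaches about 75%, or at least half do and their mean reaches it too, limit read from the data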;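 further: 0% = cytokine-treated negative control wells and 100% = positive control rescue; higher means more ATP so stronger rescue from cytokine killing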
Starred values were filed as active, the others as inactive; / = not tested or not shown. Hits are enriched below; roughly 9.4% of the tested compounds scored in any of these assays.

SMILES	SKKanGAS inh	T cruzi inh	CSC inhib	Mdm2-MdmX inh	L major viab	Beta apoptosis
COCC(C)n1c(SCC(=O)NC(=O)Nc2ccc3c(c2)OCCO3)nc2ccccc2c1=O (stereo not given)	11	31	-12	-19	85*	0
CCc1ccc(NC(=S)N(CCCN2CCOCC2)Cc2ccccn2)cc1	11	-16	2	7	68*	-11
CCN(CC)S(=O)(=O)c1cccc(NC(=O)CC2CCCC2)c1	-3	-6	-4	0	/	0
Nc1cc(N)nc(SCC(=O)N2CCN(S(=O)(=O)c3ccccc3)CC2)n1	-6	6	-7	25	/	-8
CC(=O)c1c(C)[nH]c(C(=O)Nc2ccc(F)c(F)c2F)c1C	-3	-2	-2	0	/	-5
O=C(Nc1cccc(C(F)(F)F)c1)C1CCCN1S(=O)(=O)c1cccc2cccnc12 (stereo not given)	0	-13	1	14	84*	26
OCCNc1nc(Nc2ccccc2)nc2ccccc12	6	41	3	11	100*	5
Cn1ccnc1C1CCCCN1C(=O)c1cc(COc2ccc(F)cc2F)on1 (stereo not given)	-2	-3	-14	18	/	6
CCc1cccc(N(C(=O)c2csnn2)C(C(=O)NC(C)(C)C)c2ccccn2)c1 (stereo not given)	0	-2	-2	37	-6	1
CCNC(=S)Nc1cc(OCC)c(NC(=O)c2ccco2)cc1OCC	-10	6	-8	24	51*	2
CC1CCC(C(C)C)C(OCC(O)CN2CCCC(C)C2)C1 (stereo not given)	12	30	35	12	92*	4
O=C(c1ccc(F)cc1)C(C(=O)N1CCCCC1)n1ccccc1=O (stereo not given)	-14	-3	30	12	-6	-2
CC1=C(C(=O)OCc2ccccc2)C(/C=C/c2ccccc2)N2C(=O)CCSC2=N1 (stereo not given)	12	9	23	-6	75*	8
CCCOc1ccc(Cc2c(Cl)nc(SC)nc2N(C)C)cc1	64*	-13	/	19	8	3
Clc1ccc(OCCNCCc2ccccc2)cc1	9	48	/	7	/	/
CCOC(=O)c1cnc(-n2nc(C)cc2C)nc1NC(C)c1ccccc1 (stereo not given)	107*	60*	/	23	96*	88*
C=C(C)c1cccc(C(C)(C)NC(=O)NC2CCN(Cc3ccccc3)CC2)c1	8	55*	4	35	/	5
CC(C)(C)c1ccc(OCCOc2ccc(C(C)(C)C)cc2NC=O)c(NC=O)c1	30	59*	/	32	/	/
Cc1cc(=O)n(Cc2ccccc2)c2ccccc12	3	7	-12	14	/	-4
O=C(C1=C[C@H](c2ccc(C(F)(F)F)cc2)C[C@H](OCc2ccc(CO)cc2)O1)N1CCN(Cc2ccc3c(c2)OCO3)CC1	23	65*	80*	45	45	14
O=C(Nc1nnc(C2CC2)s1)C1Cc2ccccc2CN1S(=O)(=O)c1ccccc1F (stereo not given)	-4	8	20	-2	100*	4
S=C(Nc1cc(Cl)ccc1Oc1ccccc1)N1CCN(c2ccccn2)CC1	4	-11	15	/	/	7
COc1cc(OC)cc(-c2nc3ccccc3c(=O)n2OC(=O)c2ccc(C)c(C)c2)c1	14	-11	11	11	73*	10
CCN1C(=O)C(Cc2nc3ccccc3c(=O)n2-c2ccccc2)c2ccccc21 (stereo not given)	2	20	0	-3	21	-1
O=C(/C=C/c1ccccc1O)c1ccc(Cl)cc1	-6	-9	-5	-3	100*	-1
SMILES	SKKanGAS inh	T cruzi inh	CSC inhib	Mdm2-MdmX inh	L major viab	Beta apoptosis
O=C(Nc1ccc(O)c(-c2nc3ccccc3s2)c1)c1cccs1	-3	-6	0	-9	62*	0
O=C(NCc1ccc2c(c1)OCO2)C1CCCN1C(=O)Nc1cccc(Cl)c1 (stereo not given)	7	-29	-1	21	99*	2
Cc1ccc(OCC(=O)N/N=C2/SCC(=O)N2Cc2ccccc2)cc1	-6	2	-1	9	67*	-6
CC1CCC2C(=O)N(c3ccc(Cc4ccncc4)cc3)C(=O)C2C1 (stereo not given)	-9	-45	-3	-9	9	8
COCCCNCCOCCSc1ccc(Cl)cc1	1	43	41	-12	98*	-6
CCN(C[C@H]1N[C@@](CC)(C(=O)OC)[C@H]2C(=O)N(C)C(=O)[C@@H]12)C(=O)C1CCCCC1	/	/	/	3	/	/
O=C(CN1CCOCC1)N/N=C/c1cc2ccccc2nc1Cl	-5	-4	-10	-10	-2	-5
Cn1c(=O)cc(OCC(=O)NC2CCCCC2)c2ccccc21	-10	11	-9	-20	-1	-1
CCOc1ccc(N(CC(=O)NC2CCCCC2)C(=O)CCC(=O)Nc2nc(C)cs2)cc1	-5	8	-14	-3	/	-4
CCN1/C(=C/c2ccc3ccccc3[n+]2CCCS(=O)(=O)[O-])C=Cc2cc(C)ccc21	15	3	19	/	/	30
COc1ccc(CC(=O)Nc2ccc(S(=O)(=O)N3CCOCC3)cc2)cc1	/	/	-8	-22	/	-5
Cc1csc(NC(=O)c2cccnc2Cl)n1	-8	-6	-18	-5	/	/
O=c1c2ccccc2nc(COc2ccccc2)n1/N=C/c1cn[nH]c1-c1ccccc1	8	12	3	44	51*	41
CCCCSc1ccc(NC(=O)c2cccnc2)cc1	-17	10	0	-2	-5	100*
c1ccc(-c2ccccc2OCCCN2CCCCCC2)cc1	-5	28	43	26	98*	8
O=C(C1CCN(C2CCN(C/C=C/c3ccccc3)CC2)CC1)N1CCOCC1	-6	4	6	5	59*	-8
COc1ccc(NC(=O)CN2CCN(Cc3ccc4c(c3)OCO4)CC2)cc1OC	2	11	6	-21	71*	1
COc1ccc(S(=O)(=O)Nc2ccc(F)c(F)c2)cc1Cl	2	4	64	1	6	0
O=S(=O)(c1ccc(N2CCN(CCO)CC2)nc1)N1CCCCC1	1	-4	2	16	60*	-3
COc1ccc(CN(C)S(=O)(=O)c2nnc(NC(=O)c3ccccc3Br)s2)cc1	59*	-7	30	-2	/	4
COc1ccc(/C=C(\C#N)C(=O)OCC(=O)NCc2ccc(Cl)cc2)cc1	-2	3	0	4	59*	/
CCCCC1=C(C(=O)OCC)C(C(=O)OCC)Oc2ccccc21 (stereo not given)	/	/	/	16	/	/
